Screens as filed in PubChem BioAssay.
Most compounds without a hit are left out; they make up all but 9.2% or so of the library.
Autophagy HCS: alters autophagy in cells; MEF GFP-LC3 puncta imaging; test concentration mostly 10 µM; calls only at 10 µM (by protocol); 190,000 tested, 0.98% active; AID 463193;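 active means percentage of spot-positive cells more than 3 SD above its plate mean, without a fluorescence outlier flag or 80% toxicity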;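 further: spot-positive cell cutoff set from DMSO-treated cells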
PTEN del growth: PTEN-deleted cell growth suppression; HCT116 PTEN-null viability, CellTiter-Glo, 60 h; hits give low values; viability, % at 10 µM; 140,000 tested, 1.2% active; AID 827;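 active means viability at or below a set limit, 4 SD under the median of all tested compounds, cut at about 3.7% in these data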;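 further: PTEN knockout HCT116 line with beta catenin targeted HCT116 as companion control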
Dynein transport: blocks dynein driven cargo transport along microtubules | 3617.4 mouse cells, GR-EGFP nuclear translocation imaging; test concentration mostly 20 µM; stimulated with dexamethasone, 1 µM; hits give low values | z-score, hits read low | 220,000 tested, 0.47% active | AID 1381;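 active means plate z-score of nuclear minus cytoplasmic receptor signal below a set negative limit, without overly bright fluorescence or cell loss, cut at about -3.5 in these data, passing the limit was not always enough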;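 further: z-score of nuclear minus cytoplasmic ring GR-EGFP intensity difference per well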
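Buffer or medium – tet-free medium with charcoal-stripped serum · Signal – automated 10x imaging of fixed Hoechst-stained cells · Also added – dexamethasone agonist, 1.0 µM final, for 30 min · Incubation – induction 48 h, compound 1 h, agonist 30 min · Read-out – GR-EGFP nuclear translocation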
Lmaj promast: reduces viability of Leishmania major promastigotes; resazurin fluorescence viability; 200,000 tested, 9% active; inhibition, % at 10 µM; AID 1063; in the data active means inhibition above about 50%;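 further: promastigotes grown with compound for 44 hours at 28 °C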
bCat KO growth: beta-catenin-lacking colon tumor cell growth suppression; HCT116 beta-catenin knockout viability, CellTiter-Glo, 60 h; hits give low values; viability, % at 10 µM; 140,000 tested, 1.5% active; AID 818;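 active means viability at or under a set limit, the compound median less 4 SD, cut at about 6% in these data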;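 further: 0% = Hyamine 1622 control at 20 µM and 100% = untreated cell control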
Starred values were filed as active, the others as inactive.

COc1ccc(C(=S)N2CCOCC2)cc1OS(=O)(=O)c1ccccc1[N+](=O)[O-] was read as Autophagy HCS inactive, PTEN del growth 81.5, Dynein transport -0.71, Lmaj promast 1.6 and bCat KO growth 66.0.
Screening Cc1ccc(S(=O)(=O)n2nc(C)cc2C)cc1 returned Autophagy HCS inactive, PTEN del growth 94.9, Dynein transport 2.08, Lmaj promast -0.8 and bCat KO growth 102.2.
`CCN(CC)S(=O)(=O)c1ccc(O)c(C(=O)OCC(=O)Nc2ccc(OC(F)(F)F)cc2)c1` gave Autophagy HCS inactive, Dynein transport -0.63 and Lmaj promast 2.4.
Screening COc1cc(NC(=S)NCc2cccnc2)cc(OC)c1OC returned Autophagy HCS inactive, Dynein transport -1.5 and Lmaj promast 11.7.
Screening Cc1cccc(NC(=O)c2ccc(C3SCC(=O)N3CCc3ccccc3)cc2)c1 (stereo not given) returned Autophagy HCS inactive, PTEN del growth 28.1, Dynein transport -0.152, Lmaj promast 96.3* and bCat KO growth 26.5.
For CC(=O)NNC(=S)NC(=O)c1cccc([N+](=O)[O-])c1 the results were Autophagy HCS inactive, PTEN del growth 94.0, Dynein transport -0.845, Lmaj promast 67.6* and bCat KO growth 95.4.
`Cc1ccc(C)n1NC(=O)c1cccc(Cl)c1` gave Autophagy HCS inactive, PTEN del growth 93.3, Dynein transport -0.442, Lmaj promast 92.4* and bCat KO growth 89.9.
Screening c1csc(CNCCCN2CCOCC2)c1 returned Autophagy HCS inactive, PTEN del growth 95.7, Dynein transport -0.127, Lmaj promast -5.7 and bCat KO growth 91.1.
CCCN1CCC(NCc2cn(C)nc2-c2ccc(Oc3ccccc3)cc2)CC1 was read as Dynein transport 1.35.
Screening O=S(=O)(c1ccc2ccccc2c1)N1CCCCCC1 returned Autophagy HCS inactive, Dynein transport -0.728 and Lmaj promast -6.0.
`C=C(C)COc1ccc2c(C)c(CC(=O)OC)c(=O)oc2c1C` gave Autophagy HCS inactive, PTEN del growth 47.9, Dynein transport -0.489, Lmaj promast 58.2* and bCat KO growth 12.8.
COc1ccc(NC(=S)NCCN2CCC(C)CC2)cc1Cl was read as Autophagy HCS inactive, Dynein transport 0.71 and Lmaj promast 69.4*.
CC(C)(CNC(=S)NCCc1ccccc1)CNC(=S)NCCc1ccccc1 was read as Autophagy HCS inactive, PTEN del growth 20.6, Dynein transport -0.171, Lmaj promast 95.4* and bCat KO growth 24.2.
Screening COc1ccc(-c2cn3cc(Cl)ccc3n2)cc1OC returned Autophagy HCS inactive, PTEN del growth 86.1, Dynein transport -0.798, Lmaj promast 44.9 and bCat KO growth 99.6.
COc1ccc(C(=O)NC(=S)NC(C)C)cc1Br was read as Autophagy HCS inactive, PTEN del growth 65.8, Dynein transport 1.78, Lmaj promast -1.6 and bCat KO growth 71.6.
Screening C=CCn1c(SCc2cccc3ccccc23)nnc1-c1cccnc1 returned Autophagy HCS inactive, PTEN del growth 90.4, Dynein transport 0.444, Lmaj promast 50.4* and bCat KO growth 83.7.
Screening O=C(N/N=C/c1c[nH]c2ccccc12)c1sc2ccccc2c1Cl returned Autophagy HCS inactive, PTEN del growth 70.6, Dynein transport 0.423, Lmaj promast 14.6 and bCat KO growth 53.0.
`CCCCN(CCCC)CC(O)COc1ccccc1C(=O)Nc1ccccc1` (stereo not given) gave Autophagy HCS inactive, Dynein transport -0.327 and Lmaj promast 90.8*.
`CN(C)c1ccc(-c2nnn(CC(=O)Nc3ccccc3N3CCOCC3)n2)cc1` gave Autophagy HCS inactive, PTEN del growth 70.6, Dynein transport -1.38, Lmaj promast 1.7 and bCat KO growth 78.8.
For CCN1CCN(c2nc(N)c([N+](=O)[O-])c(Nc3ccc(C)c(C)c3)n2)CC1 the results were Autophagy HCS inactive, PTEN del growth 81.7, Dynein transport -0.206, Lmaj promast 60.0* and bCat KO growth 83.4.
O=[N+]([O-])c1cccc(-c2nc3ccc([N+](=O)[O-])cc3[nH]2)c1 was read as Autophagy HCS inactive, Dynein transport -0.78 and Lmaj promast 13.2.
Screening COc1ccc(-c2cc(=O)oc3cc(OCC(C)=O)ccc23)cc1 returned Autophagy HCS inactive, PTEN del growth 95.9, Dynein transport -0.747, Lmaj promast 63.6* and bCat KO growth 90.0.
For O=C(Cn1c(C(=O)NCCCN2CCOCC2)cc2sccc21)c1ccccc1 the results were Autophagy HCS inactive, PTEN del growth 86.9, Dynein transport 0.312, Lmaj promast 80.9* and bCat KO growth 98.9.
